As usually defined, the MIC is the lowest concentration that inhibits growth of the organism. Read a low MIC as a more susceptible organism.

Test [1] relates to Escherichia coli. In words: Antimicrobial activity against Escherichia coli 2062717 B-P isolated from patient with pyelonephritis assessed as >3-log reduction in urinary bacterial titer after 20 hrs. Type of test: functional, Urine.
Test [2] relates to Escherichia coli. The experiment in a line: Antimicrobial activity against Escherichia coli 1889646 B-F isolated from patient with pyelonephritis assessed as >3-log reduction in urinary bacterial titer after 4 hrs. Type of test: functional, Urine. A digest of the protocol:
(§1)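 Urine was collected on day 3 of i.v. therapy (steady state) over 4-h intervals from infusion start (0–4 to 20–24 h), stored at –80°C and sterile filtered. It was serially diluted twofold (1:0 up to 1:131,072) in the patient's own pre-dose drug-free urine. Microdilution used a final inoculum of 1.0 x 10^6 to 9.5 x 10^6 CFU/ml, incubated 18 h at 37°C in air. 10 µl was subcultured onto 5% blood Columbia agar for 24 h at 37°C. The bactericidal endpoint was >99.9% (>3-log) kill, reported as a reciprocal titer.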

For test [3], the system named is Escherichia coli. In words: Antimicrobial activity against Escherichia coli 1821385 B-C isolated from patient with pyelonephritis assessed as >3-log reduction in urinary bacterial titer after 4 hrs. It is filed as functional, Urine. A digest of the protocol: as §1
In test [4] the test system is Escherichia coli. The experiment in a line: Antimicrobial activity against Escherichia coli 1949825 B-K isolated from patient with pyelonephritis assessed as >3-log reduction in urinary bacterial titer after 4 hrs. Type of test: functional, Urine. The method, boiled down: (§2)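 Patient urine was collected on day 3 of i.v. therapy (steady state) over 4-h intervals after infusion start, stored at –80°C, and sterile filtered. It was twofold serially diluted (1:0 to 1:131,072) in the patient's own pre-dose drug-free urine, inoculated to 1.0 x 10^6–9.5 x 10^6 CFU/ml, and incubated for 18 h at 37°C. Subcultures were grown on blood agar for 24 h. The UBT is the reciprocal of the highest dilution giving >99.9% kill.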

The subject of test [5] is Escherichia coli. The experiment in a line: Antimicrobial activity against Escherichia coli 1889646 B-F isolated from patient with pyelonephritis assessed as >3-log reduction in urinary bacterial titer after 8 hrs. It is filed as functional, Urine. A digest of the protocol: as §1
The test system of test [6] is Escherichia coli. In words: Antimicrobial activity against Escherichia coli 2062717 B-P isolated from patient with pyelonephritis assessed as >3-log reduction in urinary bacterial titer after 24 hrs. It is filed as functional, Urine.
Test [7] concerns Escherichia coli. In words: Antimicrobial activity against Escherichia coli 1889645 B-I isolated from patient with pyelonephritis assessed as >3-log reduction in urinary bacterial titer after 20 hrs. It is filed as functional, Urine. A digest of the protocol:
as §1

Test [8] has as its system Escherichia coli. The experiment in a line: Antimicrobial activity against Escherichia coli 1821385 B-C isolated from patient with pyelonephritis assessed as >3-log reduction in urinary bacterial titer after 20 hrs. It is filed as functional, Urine. The method, boiled down:
as §1

For test [9], the system named is Escherichia coli. In words: Antimicrobial activity against Escherichia coli 1949826 B-L isolated from patient with pyelonephritis assessed as >3-log reduction in urinary bacterial titer after 8 hrs. Type of test: functional, Urine. A digest of the protocol: as §2
Test [10] relates to Escherichia coli. The experiment in a line: Antimicrobial activity against Escherichia coli 1949826 B-L isolated from patient with pyelonephritis assessed as >3-log reduction in urinary bacterial titer after 16 hrs. Type of test: functional, Urine. The method, boiled down:
as §2

Test [11] relates to Staphylococcus haemolyticus. The experiment in a line: Antimicrobial activity against Staphylococcus haemolyticus 1949819 B-M isolated from patient with pyelonephritis by Etest. Type of test: functional.
Test [12] relates to Escherichia coli. The experiment in a line: Antimicrobial activity against Escherichia coli 1889645 B-I isolated from patient with pyelonephritis assessed as >3-log reduction in urinary bacterial titer after 12 hrs. It is filed as functional, Urine. The method, boiled down: as §1
For test [13], the system named is Escherichia coli. In words: Antimicrobial activity against Escherichia coli 1949825 B-K isolated from patient with pyelonephritis assessed as >3-log reduction in urinary bacterial titer after 20 hrs. Type of test: functional, Urine. The method, boiled down: as §2
In test [14] the test system is Escherichia coli. The experiment in a line: Antimicrobial activity against Escherichia coli 1949826 B-L isolated from patient with pyelonephritis by Etest. Type of test: functional.
Test [15] concerns Staphylococcus epidermidis. In words: Antimicrobial activity against Staphylococcus epidermidis 1949822 B-J isolated from patient with pyelonephritis assessed as >3-log reduction in urinary bacterial titer after 8 hrs. Type of test: functional, Urine.
For test [16], the system named is Enterococcus faecalis. In words: Antimicrobial activity against Enterococcus faecalis 2297262-10 B-V isolated from patient with pyelonephritis assessed as >3-log reduction in urinary bacterial titer after 8 hrs. Type of test: functional, Urine. A digest of the protocol: (§3)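 Urine was collected before dosing and on day 3 of i.v. therapy (steady state), in 4-h intervals from infusion start (0–4 to 20–24 h), stored at −80°C and sterile filtered. It was serially diluted twofold (1:0 to 1:131,072) in the patient's drug-free pre-dose urine. Microdilution used an inoculum of 1.0 x 10^6–9.5 x 10^6 CFU/ml, incubated 18 h at 37°C, then subcultured 24 h on blood agar. The endpoint was >99.9% kill, reported as reciprocal titer.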

Test [17] relates to Escherichia coli. The experiment in a line: Antimicrobial activity against Escherichia coli 2062716 B-R isolated from patient with pyelonephritis assessed as >3-log reduction in urinary bacterial titer after 12 hrs. Type of test: functional, Urine. A digest of the protocol: as §2
Test [18] deals with Pseudomonas aeruginosa. The experiment in a line: Antimicrobial activity against Pseudomonas aeruginosa 2062713 B-Q isolated from patient with pyelonephritis assessed as >3-log reduction in urinary bacterial titer after 4 hrs. Type of test: functional, Urine.
Test [19] deals with Escherichia coli. The experiment in a line: Antimicrobial activity against Escherichia coli 1821386 B-D isolated from patient with pyelonephritis assessed as >3-log reduction in urinary bacterial titer after 24 hrs. Type of test: functional, Urine. A digest of the protocol: as §1
Test [20] deals with Pseudomonas aeruginosa. The experiment in a line: Antimicrobial activity against Pseudomonas aeruginosa 2062713 B-Q isolated from patient with pyelonephritis assessed as >3-log reduction in urinary bacterial titer after 16 hrs. Type of test: functional, Urine.
The subject of test [21] is Enterococcus faecalis. In words: Antimicrobial activity against Enterococcus faecalis 2215767-10 B-S isolated from patient with pyelonephritis assessed as >3-log reduction in urinary bacterial titer after 12 hrs. Type of test: functional, Urine. A digest of the protocol: as §3
In test [22] the test system is Escherichia coli. In words: Antimicrobial activity against Escherichia coli 1889647 B-H isolated from patient with pyelonephritis assessed as >3-log reduction in urinary bacterial titer after 20 hrs. Type of test: functional, Urine. The method, boiled down:
as §1

The subject of test [23] is Escherichia coli. The experiment in a line: Antimicrobial activity against Escherichia coli 1889647 B-H isolated from patient with pyelonephritis assessed as >3-log reduction in urinary bacterial titer after 16 hrs. It is filed as functional, Urine. A digest of the protocol:
as §1

The test system of test [24] is Escherichia coli. The experiment in a line: Antimicrobial activity against Escherichia coli 1780064 A-X isolated from patient with pyelonephritis assessed as >3-log reduction in urinary bacterial titer after 8 hrs. Type of test: functional, Urine. A digest of the protocol: as §1
In test [25] the test system is Serratia marcescens. In words: Antimicrobial activity against Serratia marcescens 2297260 B-U isolated from patient with pyelonephritis assessed as >3-log reduction in urinary bacterial titer after 16 hrs. Type of test: functional, Urine.
Test [26] deals with Escherichia coli. The experiment in a line: Antimicrobial activity against Escherichia coli 1655646 A-Y isolated from patient with pyelonephritis assessed as >3-log reduction in urinary bacterial titer after 12 hrs. It is filed as functional, Urine. A digest of the protocol: as §3
Test [27] has as its system Staphylococcus epidermidis. In words: Antimicrobial activity against Staphylococcus epidermidis 1949822 B-J isolated from patient with pyelonephritis assessed as >3-log reduction in urinary bacterial titer after 20 hrs. It is filed as functional, Urine.
Test [28] concerns Escherichia coli. The experiment in a line: Antimicrobial activity against Escherichia coli 1889647 B-H isolated from patient with pyelonephritis assessed as >3-log reduction in urinary bacterial titer after 12 hrs. It is filed as functional, Urine. A digest of the protocol:
as §1

Test [29] has as its system Serratia marcescens. The experiment in a line: Antimicrobial activity against Serratia marcescens 2297260 B-U isolated from patient with pyelonephritis by Etest. It is filed as functional.
For test [30], the system named is Escherichia coli. In words: Antimicrobial activity against Escherichia coli 2062716 B-R isolated from patient with pyelonephritis assessed as >3-log reduction in urinary bacterial titer after 8 hrs. It is filed as functional, Urine. A digest of the protocol:
as §2

In test [31] the test system is Staphylococcus epidermidis. The experiment in a line: Antimicrobial activity against Staphylococcus epidermidis 1949822 B-J isolated from patient with pyelonephritis assessed as >3-log reduction in urinary bacterial titer after 24 hrs. It is filed as functional, Urine.
The test system of test [32] is Enterococcus faecalis. In words: Antimicrobial activity against Enterococcus faecalis 2215767-10 B-S isolated from patient with pyelonephritis assessed as >3-log reduction in urinary bacterial titer after 8 hrs. It is filed as functional, Urine. A digest of the protocol: as §3
Test [33] relates to Enterococcus faecalis. The experiment in a line: Antimicrobial activity against Enterococcus faecalis 2297262-10 B-V isolated from patient with pyelonephritis assessed as >3-log reduction in urinary bacterial titer after 24 hrs. Type of test: functional, Urine. A digest of the protocol:
as §3

Test [34] relates to Escherichia coli. The experiment in a line: Antimicrobial activity against Escherichia coli 1821386 B-D isolated from patient with pyelonephritis assessed as >3-log reduction in urinary bacterial titer after 4 hrs. Type of test: functional, Urine. A digest of the protocol: as §1

Values after ≈ are worked out from the molar mass of the structure shown.

As for `C[C@@H](O)[C@H]1C(=O)N2C(C(=O)O)=C(S[C@@H]3CN[C@H](CNS(N)(=O)=O)C3)[C@H](C)[C@H]12` [DORIPENEM], the urinary bactericidal titer in [1] was determined as 32800 reciprocal titer; in test [2], 65500 reciprocal titer; in test [3] it was 4096 reciprocal titer; in test [4], 16400 reciprocal titer; in test [5], 32800 reciprocal titer; in [6] it was 2048 reciprocal titer. The urinary bactericidal titer turned out to be 65500 reciprocal titer in test [7]; 8192 reciprocal titer in test [8]; 32800 reciprocal titer in [9]; 32800 in test [10]; 131000 reciprocal titer in test [12]; 4096 reciprocal titer in [13]. The minimal inhibitory concentration (MIC) in test [11] amounted to 1 µg/mL (≈ 2.38 µM); in [14], 0.03 µg/mL (≈ 0.0713 µM).

For the compound `C[C@H]1COc2c(N3CCN(C)CC3)c(F)cc3c(=O)c(C(=O)O)cn1c23.C[C@H]1COc2c(N3CCN(C)CC3)c(F)cc3c(=O)c(C(=O)O)cn1c23.O` [LEVOFLOXACIN], the urinary bactericidal titer in test [15] was 4 reciprocal titer; in test [16] it was 0 reciprocal titer; in [17], 512 reciprocal titer; in test [18], 8 reciprocal titer; in [19] it was 2048 reciprocal titer; in test [20], 4 reciprocal titer. Further, the urinary bactericidal titer came out at 1 reciprocal titer in [21]; 512 reciprocal titer in [22]; 1024 reciprocal titer in test [23]; 512 reciprocal titer in test [24]; 128 reciprocal titer in test [25]; 2048 reciprocal titer in test [26]. The urinary bactericidal titer in test [27] is 2 reciprocal titer; in [28], 512 reciprocal titer; in test [30], 512 reciprocal titer; in test [31] it was 1 reciprocal titer; in test [32], 0 reciprocal titer; in [34], 2048 reciprocal titer. The compound also gave an MIC in test [29] of 0.19 µg/mL. The Time in test [33] is 0 h.

For the origin of these results see ChEMBL document CHEMBL1649151, “Urinary bactericidal activity of Doripenem versus that of levofloxacin in patients with complicated urinary tract infections or pyelonephritis” (Antimicrob Agents Chemother, 2009).
